From ChEMBL document CHEMBL3745692, “Novel iodoacetamido benzoheterocyclic derivatives with potent antileukemic activity are inhibitors of STAT5 phosphorylation” (Eur J Med Chem, 2016)

Legend:
K562 [1] = experiment: Cell cycle arrest in human K562 cells assessed as accumulation at G2M-phase at 1 uM for 24 hrs by propidium iodide staining based flow cytometry (reference value: 12.89%); format: functional
Outline: (§1)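 K562 cells were exposed to compound for 24 h. They were then washed in ice-cold PBS and resuspended at 1×10^6/mL in a hypotonic solution of propidium iodide 50 µg/mL in 0.1% sodium citrate with 0.03% NP-40. After 30 min, DNA content was read by flow cytometry as single-parameter histograms and cell cycle phase distribution (%) was modelled.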

[2] = target: T1, Signal transducer and activator of transcription 5A (Homo sapiens) (UniProt P42229); experiment: Inhibition of STAT5 phosphorylation in human K562 cells at 1 uM after 24 hrs by flow cytometry (reference value: 315.56); format: cell-based
T1 sequence (whole entry): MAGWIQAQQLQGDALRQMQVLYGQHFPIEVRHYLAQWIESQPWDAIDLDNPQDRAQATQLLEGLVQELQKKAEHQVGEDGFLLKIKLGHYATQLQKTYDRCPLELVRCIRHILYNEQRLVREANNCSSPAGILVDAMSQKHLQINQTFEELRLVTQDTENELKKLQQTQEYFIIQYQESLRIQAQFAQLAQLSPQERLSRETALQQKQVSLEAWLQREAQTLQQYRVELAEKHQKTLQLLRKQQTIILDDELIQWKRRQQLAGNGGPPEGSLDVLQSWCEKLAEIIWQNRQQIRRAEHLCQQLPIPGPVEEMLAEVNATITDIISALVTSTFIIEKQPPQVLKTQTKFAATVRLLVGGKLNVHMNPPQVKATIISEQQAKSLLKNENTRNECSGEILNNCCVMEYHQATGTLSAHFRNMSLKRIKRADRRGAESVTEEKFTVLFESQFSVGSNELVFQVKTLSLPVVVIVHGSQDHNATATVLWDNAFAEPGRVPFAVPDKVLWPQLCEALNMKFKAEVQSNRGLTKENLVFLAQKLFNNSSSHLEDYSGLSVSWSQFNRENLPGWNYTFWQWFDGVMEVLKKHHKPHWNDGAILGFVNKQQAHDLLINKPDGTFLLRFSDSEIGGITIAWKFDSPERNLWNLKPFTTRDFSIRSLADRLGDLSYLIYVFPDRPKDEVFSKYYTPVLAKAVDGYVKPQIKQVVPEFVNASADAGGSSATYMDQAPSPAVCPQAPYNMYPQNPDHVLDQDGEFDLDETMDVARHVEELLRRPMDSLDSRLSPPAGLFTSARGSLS
Outline: (§2)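 After 24 h exposure, about 1×10^6 K562 cells were PBS-washed and fixed/permeabilised for 20 min at 4 °C. They were then stained for 30 min at 4 °C with PE-conjugated anti-pSTAT5 monoclonal antibody, with an isotype antibody as control. Median fluorescence was read by flow cytometry and compared with untreated cells stained for pSTAT5.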

Tubulin = Tubulin (Bos taurus, UniProt Q6B856+Q862L2+Q862F3); experiment: Inhibition of bovine brain tubulin polymerization by spectrophotometry
Outline: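 Bovine brain tubulin (10 µM) was pre-incubated with varying compound concentrations in glutamate buffer at 30 °C, then cooled to 0 °C. GTP was added ([…] final) and the mixture warmed to 30 °C. Assembly was followed by turbidity at 350 nm.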

Bos taurus = species: Bos taurus; experiment: Inhibition of [3H]colchicine binding to bovine tubulin at 5 uM by DEAE-cellulose filter method
Outline: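 Reaction mixtures contained 1 µM tubulin, 5 µM [3H]colchicine and 5 µM test compound. Result is given as % inhibition of colchicine binding ± SD.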

K562 [3] = experiment: Antiproliferative activity against human K562 cells after 48 hrs by trypan blue dye exclusion assay; format: functional, cell-based; details: K562, 48 h
K562 [4] = experiment: Induction of apoptosis in human K562 cells after 48 hrs by annexinV and propidium iodide staining based flow cytometry; format: functional, cell-based; details: K562, 48 h
Outline: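 After 48 h drug exposure, 1×10^6 cells were washed in PBS and spun at 200×g for 5 min. They were stained with FITC-annexin V plus propidium iodide for 15 min at 20 °C and annexin V-positive cells counted by flow cytometry. Apoptosis was also scored morphologically with acridine orange/ethidium bromide, counting at least 300 cells. AC50 is the concentration inducing apoptosis in 50% of cells; mean ± SE from two to three experiments.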

K562 [5] = experiment: Cell cycle arrest in human K562 cells assessed as accumulation at G1 phase at 1 uM for 24 hrs by propidium iodide staining based flow cytometry (reference value: 39.27%); format: functional; outline: as §1
K562 [6] = experiment: Cell cycle arrest in human K562 cells assessed as accumulation at S-phase at 1 uM for 24 hrs by propidium iodide staining based flow cytometry (reference value: 47.84%); format: functional; outline: as §1
[7] = target: T1, Signal transducer and activator of transcription 5A (Homo sapiens); experiment: Inhibition of STAT5 phosphorylation in human K562 cells at 2 uM after 24 hrs by flow cytometry (reference value: 315.56); format: cell-based; outline: as §2
[8] = target: T1, Signal transducer and activator of transcription 5A (Homo sapiens); experiment: Inhibition of STAT5 phosphorylation in human K562 cells at 2 uM after 24 hrs by flow cytometry relative to control; format: cell-based
Outline: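 K562 cells were exposed for 24 h. About 1×10^6 cells were fixed and permeabilized for 20 min at 4 °C, then stained for 30 min at 4 °C with PE-conjugated anti-pSTAT5 monoclonal antibody; an isotype IgG1 antibody served as the background control. Median fluorescence was read by flow cytometry and compared with untreated cells stained for pSTAT5.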

K562 [9] = experiment: Cell cycle arrest in human K562 cells assessed as accumulation at G1 phase at 2 uM for 24 hrs by propidium iodide staining based flow cytometry (reference value: 39.27%); format: functional; outline: as §1
K562 [10] = experiment: Cell cycle arrest in human K562 cells assessed as accumulation at S-phase at 2 uM for 24 hrs by propidium iodide staining based flow cytometry (reference value: 47.84%); format: functional; outline: as §1
K562 [11] = experiment: Cell cycle arrest in human K562 cells assessed as accumulation at G2M-phase at 2 uM for 24 hrs by propidium iodide staining based flow cytometry (reference value: 12.89%); format: functional; outline: as §1
[12] = target: T1, Signal transducer and activator of transcription 5A (Homo sapiens); experiment: Inhibition of STAT5 phosphorylation in human K562 cells at 3 uM after 24 hrs by flow cytometry (reference value: 315.56); format: cell-based; outline: as §2
K562 [13] = experiment: Cell cycle arrest in human K562 cells assessed as accumulation at G1 phase at 3 uM for 24 hrs by propidium iodide staining based flow cytometry (reference value: 39.27%); format: functional
Outline: (§3)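 K562 cells in RPMI 1640 with 10% FCS, penicillin/streptomycin and L-glutamine, 5% CO2, 37 °C; exposed 24 h. Cells washed in ice-cold PBS, resuspended at 1×10^6/mL in hypotonic solution of propidium iodide 50 µg/mL in 0.1% sodium citrate plus 0.03% nonidet P-40 for 30 min. DNA content read as single-parameter flow cytometry histograms; phase distribution modelled.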

K562 [14] = experiment: Cell cycle arrest in human K562 cells assessed as accumulation at S-phase at 3 uM for 24 hrs by propidium iodide staining based flow cytometry (reference value: 47.84%); format: functional; outline: as §3
K562 [15] = experiment: Cell cycle arrest in human K562 cells assessed as accumulation at G2M-phase at 3 uM for 24 hrs by propidium iodide staining based flow cytometry (reference value: 12.89%); format: functional; outline: as §3
[16] = target: T1, Signal transducer and activator of transcription 5A (Homo sapiens); experiment: Inhibition of STAT5 phosphorylation in human K562 cells at 3 uM after 24 hrs by flow cytometry relative to control; format: cell-based; outline: as §2
K562 [17] = experiment: Cell cycle arrest in human K562 cells assessed as accumulation at G2M-phase at 5 uM for 24 hrs by propidium iodide staining based flow cytometry (reference value: 12.89%); format: functional; outline: as §1
[18] = target: T1, Signal transducer and activator of transcription 5A (Homo sapiens); experiment: Inhibition of STAT5 phosphorylation in human K562 cells at 5 uM after 24 hrs by flow cytometry (reference value: 315.56); format: cell-based; outline: as §2
K562 [19] = experiment: Cell cycle arrest in human K562 cells assessed as accumulation at G1 phase at 5 uM for 24 hrs by propidium iodide staining based flow cytometry (reference value: 39.27%); format: functional; outline: as §1
K562 [20] = experiment: Cell cycle arrest in human K562 cells assessed as accumulation at S-phase at 5 uM for 24 hrs by propidium iodide staining based flow cytometry (reference value: 47.84%); format: functional; outline: as §1

## COc1cc(C(=O)c2sc3c(C)cccc3c2NC(=O)CI)cc(OC)c1OC
K562 [1]
  Activity: 2.99%
[2]
  Flu intensity: 45.2
Tubulin
  IC50: 1100 nM
Bos taurus
  inhibition: 65%
K562 [3]
  IC50: 400 nM
K562 [4]
  AC50: 2800 nM
K562 [5]
  Activity: 79.88%
K562 [6]
  Activity: 17.13%

## COc1cc(C(=O)c2cc3cc(NC(=O)CI)ccc3o2)cc(OC)c1OC
[7]
  Flu intensity: 255
[8]
  inhibition: 19%
K562 [3]
  IC50: 600 nM
K562 [4]
  AC50: 2900 nM
K562 [9]
  Activity: 39.48%
K562 [10]
  Activity: 53.52%
K562 [11]
  Activity: 7%

## COc1cc(C(=O)c2oc3ccccc3c2NC(=O)CI)cc(OC)c1OC
[12]
  Flu intensity: 98.3
Tubulin
  IC50: > 20000 nM
K562 [3]
  IC50: 900 nM
K562 [4]
  AC50: 6500 nM
K562 [13]
  Activity: 75.37%
K562 [14]
  Activity: 20.98%
K562 [15]
  Activity: 3.65%

## COc1cc(C(=O)c2[nH]c3ccccc3c2NC(=O)CI)cc(OC)c1OC
[12]
  Flu intensity: 222
[16]
  inhibition: 30%
K562 [3]
  IC50: 500 nM
K562 [4]
  AC50: 2400 nM
K562 [13]
  Activity: 31.82%
K562 [14]
  Activity: 57.79%
K562 [15]
  Activity: 9.39%

## COc1cc(C(=O)c2sc3ccccc3c2NC(=O)CI)cc(OC)c1OC
K562 [3]
  IC50: 18000 nM
K562 [4]
  AC50: 28000 nM

## COc1cc(C(=O)c2oc3ccc(NC(=O)CI)cc3c2C)cc(OC)c1OC
K562 [3]
  IC50: 18000 nM
K562 [4]
  AC50: 26800 nM

## COc1cc(C(=O)c2oc3c(OC)cccc3c2NC(=O)CI)cc(OC)c1OC
K562 [3]
  IC50: 14000 nM
K562 [4]
  AC50: 24000 nM

## COc1cc(C(=O)c2c(NC(=O)CI)c3cccc(OC)c3n2C)cc(OC)c1OC
[7]
  Flu intensity: 58.2
Tubulin
  IC50: 2000 nM
Bos taurus
  inhibition: 38%
K562 [3]
  IC50: 800 nM
K562 [4]
  AC50: 4600 nM
K562 [9]
  Activity: 77.64%
K562 [10]
  Activity: 19.55%
K562 [11]
  Activity: 2.81%

## O=C(CI)Nc1c(C(=O)c2ccccc2)oc2ccccc12
K562 [17]
  Activity: 11.4%
[18]
  Flu intensity: 103
Tubulin
  IC50: > 20000 nM
K562 [3]
  IC50: 1000 nM
K562 [4]
  AC50: 5900 nM
K562 [19]
  Activity: 68.32%
K562 [20]
  Activity: 20.28%

## COc1cc(C(=O)c2cc3ccc(NC(=O)CI)cc3o2)cc(OC)c1OC
[12]
  Flu intensity: 289
K562 [3]
  IC50: 600 nM
K562 [4]
  AC50: 2900 nM
K562 [13]
  Activity: 37.06%
K562 [14]
  Activity: 51.3%
K562 [15]
  Activity: 11.1%

## COc1ccc2c(NC(=O)CI)c(C(=O)c3cc(OC)c(OC)c(OC)c3)oc2c1
Tubulin
  IC50: 1800 nM
Bos taurus
  inhibition: 54%
K562 [3]
  IC50: 120 nM
K562 [4]
  AC50: 450 nM

## COc1cc(C(=O)c2cc3c(NC(=O)CI)cccc3o2)cc(OC)c1OC
[7]
  Flu intensity: 272
K562 [3]
  IC50: 800 nM
K562 [4]
  AC50: 4500 nM
K562 [9]
  Activity: 33.67%
K562 [10]
  Activity: 53.09%
K562 [11]
  Activity: 16.24%
